Rows were chosen to be rich in hits. Some 2.1% of all compounds tested hit in one or more screens of this group.
MsrA inh: bovine MsrA enzyme inhibitors, primary screen, biochemical, absorbance, HTS. Methionine sulfoxide reductase A (Bos taurus). inhibition, % at 15.5 µM. AID 651718, 2012. actives 0.75% (n = 360,000). purified bovine MsrA, absorbance read-out; in the data active = inhibition above about 4.5%;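 note: 0% = vehicle wells with enzyme and 100% = reference inhibitor wells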
PKA-R1A act: activators of PKA-R1A holoenzyme, primary screen, biochemical, fluorescence polarization, Cy5-IP20, bovine R1A, mouse PKAc; cAMP-dependent protein kinase type I-alpha regulatory subunit (Bos taurus) + …; PKA-R1A dissociation; scaled: DMSO 0%, 113 µM cGMP 100%; activation, % at 11.4 µM; actives 0.083% (n = 340,000); AID 504707, 2011;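 active = percent activation above the mean of all tested compounds plus 3 SD, cut at about 19% in these data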;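 note: higher means more PKAc released from R1A so a rise in polarization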
IMP-1 inh-1: IMP-1 metallo-beta-lactamase inhibitors, primary screen, biochemical, epi-absorbance readout, Pseudomonas aeruginosa enzyme. metallo-beta-lactamase IMP-1 (Pseudomonas aeruginosa). AID 1556, 2009. actives 0.45% (n = 290,000). inhibition, % at 5.6 µM. purified IMP-1, nitrocefin hydrolysis, epi-absorbance fluorescence;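 active = inhibition above the mean plus 3 SD of all compounds in the same screening run, cut at about 4.5% in these data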;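 note: 0% = IMP-1 with DMSO and 100% = DMSO wells lacking enzyme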
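System – purified recombinant IMP-1 beta-lactamase · Input – IMP-1 dispensed at 0.2 nM · Timing – 15 min preincubation plus 25 min reaction at 25 °C · Signal – Epi-absorbance fluorescence, 480 nm excitation, 530 nm emission · Measure – percent IMP-1 inhibition derived from blank-referenced optical density · Controls – Enzyme-plus-DMSO low control, enzyme-free DMSO high control · Replication – singlicate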
bovine MsrA act: bovine MsrA enzyme activators, primary screen, biochemical, absorbance, HTS; Methionine sulfoxide reductase A (Bos taurus); purified bovine MsrA, absorbance read-out; activation, % at 10.6 µM; actives 0.3% (n = 360,000); in the data active = activation above about 7.5%;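 note: 0% = vehicle and 100% = reference activator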
VIM-2 inhibitor: VIM-2 metallo-beta-lactamase inhibitors, primary screen, biochemical, epi-absorbance readout, Pseudomonas aeruginosa enzyme. purified VIM-2, nitrocefin hydrolysis, epi-absorbance fluorescence. inhibition, % at 5.6 µM. actives 0.89% (n = 290,000);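 active = inhibition above the mean of all tested compounds plus 3 SD, cutoff set per screening run, cut at about 7.5% in these data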;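 note: red hydrolysis product quenches plate fluorescence so inhibitors raise well fluorescence; 0% = enzyme with DMSO and 100% = DMSO without enzyme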
PKA-R2B activ: activators of PKA-R2B holoenzyme, primary screen, biochemical, fluorescence polarization, Cy5-IP20, human; PKA-R2B holoenzyme dissociation; R2B truncated from residue 108, S112A mutant; 0% DMSO only, 100% 113 µM cGMP; actives 0.079% (n = 340,000); activation, % at 11.4 µM; AID 504700, 2011; cAMP-dependent protein kinase catalytic subunit beta (Homo sapiens) + cAMP-dependent …;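 active = activation above a cutoff set at the mean over all compounds plus 3 SD, cut at about 18% in these data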;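 note: higher means more holoenzyme dissociation and a rise in polarization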
IMP-1 inh-2: IMP-1 metallo-beta-lactamase inhibitors, confirmation, selectivity assay for selective VIM-2 inhibitor project, biochemical, epi-absorbance readout, triplicate; shares compounds with VIM-2 inhibitor; inhibition, % at 5.6 µM; AID 1856, 2009; purified IMP-1, nitrocefin hydrolysis, epi-absorbance fluorescence; 1,300 tested, under 10 active; call rule not given here;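 note: 0% = enzyme with vehicle and 100% = vehicle without enzyme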
VIM-2 FRET inh: VIM-2 inhibitors in FRET format, confirmation, artefact control for selective VIM-2 inhibitor project, biochemical, epi-absorbance artifact exclusion | shares compounds with VIM-2 inhibitor | purified VIM-2, CCF2 FRET substrate hydrolysis | inhibition, % at 5.6 µM | actives 23% (n = 1,300) | AID 1857, 2009;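 active = inhibition above the mean of all tested compounds plus 3 SD, cut at about 19% in these data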;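 note: 0% = VIM-2 plus DMSO and 100% = no enzyme wells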
TEM-1 counter: TEM-1 serine beta-lactamase inhibitors, counter-screen for VIM-2 inhibitor project, biochemical, epi-absorbance, HTS | Purified TEM-1, nitrocefin hydrolysis, epi-absorbance fluorescence | AID 1866, 2009 | inhibition, % at 5.6 µM | shares compounds with VIM-2 inhibitor | actives 3% (n = 1,300);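 active = inhibition above that campaign's mean inhibition plus 3 SD, cut at about 0.46% in these data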;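 note: 0% = TEM-1 with DMSO and 100% = TEM-1 with 100 µM potassium clavulanate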
Target sequence (P62593 whole entry, looked up): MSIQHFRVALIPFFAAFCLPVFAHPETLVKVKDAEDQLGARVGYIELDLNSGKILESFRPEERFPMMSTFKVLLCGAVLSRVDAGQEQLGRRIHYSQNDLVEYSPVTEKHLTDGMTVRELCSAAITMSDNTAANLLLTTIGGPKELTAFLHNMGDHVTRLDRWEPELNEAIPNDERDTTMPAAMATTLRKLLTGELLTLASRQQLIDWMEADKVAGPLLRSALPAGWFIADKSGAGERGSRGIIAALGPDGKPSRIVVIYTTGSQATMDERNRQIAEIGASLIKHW
VIM-2 inh conf: VIM-2 metallo-beta-lactamase inhibitors, confirmation, biochemical, epi-absorbance, hits shared with IMP-1 screen; shares compounds with VIM-2 inhibitor; purified VIM-2, nitrocefin hydrolysis; inhibition, % at 5.6 µM; actives 96% (n = 1,300); AID 2187, 2009;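 active = inhibition of the VIM-2 beta-lactamase enzyme above about 11% from the earlier first-round screen, limit read from the data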;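 note: 0% = VIM-2 with DMSO and 100% = buffer wells without enzyme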
* hit, by the source's call; . = not tested or not shown.

SMILES	MsrA inh	PKA-R1A act	IMP-1 inh-1	bovine MsrA act	VIM-2 inhibitor	PKA-R2B activ	IMP-1 inh-2	VIM-2 FRET inh	TEM-1 counter	VIM-2 inh conf
COc1ccc(NC(=O)Cn2c(=O)oc3cc(Cl)ccc32)c(OC)c1	-2	0	-1	-10	0	4	.	.	.	.
Cc1ccc(-n2c(-c3nn(C)c(C)c3Cl)n[nH]c2=S)cc1	0	-16	-4	5	19*	5	-4	54*	-8	36*
COc1ccccc1-c1csc(C(C)(O)c2ccccc2)n1 (stereo unspecified)	1	.	.	0	.	.	.	.	.	.
COc1ccc(CCNC(=O)c2cc3c(=O)n(C)c4ccccc4c3n2C)cc1OC	0	12	-3	4	-1	-1	.	.	.	.
COc1cnc(-c2ccccn2)nc1N(C)c1ccccc1	0	7	-5	-4	37*	-7	-4	-35	-3	47*
Cc1c(CCO)c(=O)n2c([nH]c3ccccc32)c1C#N	2	-3	-2	-1	21*	-3	-2	-4	-5	30*
CC(=O)Cn1cnc2c(sc3nc(C)cc(C)c32)c1=O	-1	-4	-3	-1	14*	5	-3	-2	-5	17*
COc1ccccc1-n1c(-c2ccco2)n[nH]c1=S	0	-13	-1	1	22*	-5	-3	44*	-8	28*
COc1ccc(CCNCc2ccc(OCc3ccc(Cl)nc3)c(OC)c2)cc1OC	0	-3	-2	0	-3	-8	.	.	.	.
CCOC(=O)c1ccc2cccc(C)n2c1=O	.	0	0	-10	-1	-3	.	.	.	.
N=c1nc2n(cc1F)C1OC(CO)C(O)C1O2 (stereo unspecified)	2	5	.	-4	.	-4	.	.	.	.
Cn1c(=O)[nH]c2c(c1=O)CCO2	-1	0	.	-1	.	-2	.	.	.	.
Cc1ccc(S(=O)(=O)N2CCCN(C(=O)c3ccc(-n4cccn4)cc3)CC2)cc1	0	9	.	-3	.	9	.	.	.	.
CCN1CCN(C(=O)Cn2nc(-c3ccc(Cl)cc3)ccc2=O)CC1	-1	-13	-3	-1	23*	3	-4	-3	-6	27*
COc1ccccc1CNC(=O)C(=O)NCC1CCCO1 (stereo unspecified)	0	-13	-1	-5	-2	-1	.	.	.	.
Cn1c2ccccc2c2nnc(SCC(=O)Nc3cccc(O)c3)nc21	1	-2	-2	-7	20*	-6	-2	3	-8	27*
Clc1cccc(-c2ccc(/C=N/n3cnnc3)o2)c1	4.6*	-8	1	-12	19*	-7	-1	-3	1.9*	33*

Assay outcomes as filed in PubChem BioAssay.
